Measured values reported in ChEMBL document CHEMBL4052615, “Discovery of 4-amino-3-arylsulfoquinolines, a novel non-acetylenic chemotype of metabotropic glutamate 5 (mGlu5) receptor negative allosteric modulators” (Eur J Med Chem, 2017).
Values after ≈ are worked out from the molar mass of the structure shown. Active and inactive are the calls of the source. No cut-off for these calls is given here.

Assays:
[1] = molecular target: T1, Metabotropic glutamate receptor 5 (Homo sapiens, UniProt P41594); assay: Displacement of [3H]M-MPEP from mGluR5 (unknown origin) at 1 uM measured after 60 mins relative to control
Method in brief: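 Rat cerebrocortical membranes or membranes from A18 cells expressing human mGlu5a, incubated with [³H]M-MPEP and test compound at 1 µM in 50 mM Tris pH 7.6 with 2 mM MgCl₂ and 2 mM CaCl₂, 60 min at 25°C. Non-specific binding was taken with […]. Result is % displacement, run in duplicate or triplicate.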
Target sequence in this assay (P41594 21-1212 limits assumed): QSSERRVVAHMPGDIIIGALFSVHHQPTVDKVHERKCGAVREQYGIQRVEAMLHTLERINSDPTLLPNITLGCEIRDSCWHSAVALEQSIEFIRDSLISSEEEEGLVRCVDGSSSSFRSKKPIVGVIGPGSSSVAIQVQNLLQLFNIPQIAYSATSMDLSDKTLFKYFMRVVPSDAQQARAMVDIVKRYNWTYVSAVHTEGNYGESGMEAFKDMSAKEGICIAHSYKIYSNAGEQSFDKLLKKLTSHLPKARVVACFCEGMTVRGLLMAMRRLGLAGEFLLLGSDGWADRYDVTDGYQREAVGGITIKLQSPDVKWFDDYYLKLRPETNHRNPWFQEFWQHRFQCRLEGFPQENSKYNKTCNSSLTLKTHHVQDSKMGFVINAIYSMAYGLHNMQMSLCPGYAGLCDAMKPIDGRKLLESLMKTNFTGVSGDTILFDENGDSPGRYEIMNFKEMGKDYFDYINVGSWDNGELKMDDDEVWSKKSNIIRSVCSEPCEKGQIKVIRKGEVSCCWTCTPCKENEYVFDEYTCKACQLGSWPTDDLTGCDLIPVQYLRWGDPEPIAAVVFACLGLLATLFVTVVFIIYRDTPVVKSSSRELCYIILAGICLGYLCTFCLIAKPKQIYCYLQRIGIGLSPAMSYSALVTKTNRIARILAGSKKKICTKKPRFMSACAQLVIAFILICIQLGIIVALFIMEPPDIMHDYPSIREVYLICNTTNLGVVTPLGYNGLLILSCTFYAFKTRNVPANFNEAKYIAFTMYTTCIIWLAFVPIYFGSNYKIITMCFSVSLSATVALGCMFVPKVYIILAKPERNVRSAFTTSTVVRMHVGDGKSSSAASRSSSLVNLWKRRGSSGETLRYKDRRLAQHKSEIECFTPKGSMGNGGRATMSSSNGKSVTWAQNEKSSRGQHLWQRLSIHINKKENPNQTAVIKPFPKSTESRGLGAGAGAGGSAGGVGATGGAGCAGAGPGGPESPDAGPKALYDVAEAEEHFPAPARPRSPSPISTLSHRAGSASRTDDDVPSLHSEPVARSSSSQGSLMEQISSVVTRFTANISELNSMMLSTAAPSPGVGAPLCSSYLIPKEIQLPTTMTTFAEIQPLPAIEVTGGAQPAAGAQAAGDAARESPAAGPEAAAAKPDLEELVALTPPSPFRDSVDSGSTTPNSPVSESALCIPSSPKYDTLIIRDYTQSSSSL

[2] = molecular target: T1, Metabotropic glutamate receptor 5; assay: Displacement of [3H]M-MPEP from mGluR5 (unknown origin) measured after 60 mins
Method in brief: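 The [³H]M-MPEP competition used rat cortical membranes or human mGlu5a A18 cell membranes in Tris pH 7.6 buffer with MgCl₂ and CaCl₂, 60 min at 25°C. Curves were generally 7 concentrations in duplicate or triplicate. IC50 was converted to Ki by Cheng–Prusoff, with Kd from a Scatchard plot. Non-specific binding was defined with M-MPEP.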
Target sequence in this assay (P41594 whole entry): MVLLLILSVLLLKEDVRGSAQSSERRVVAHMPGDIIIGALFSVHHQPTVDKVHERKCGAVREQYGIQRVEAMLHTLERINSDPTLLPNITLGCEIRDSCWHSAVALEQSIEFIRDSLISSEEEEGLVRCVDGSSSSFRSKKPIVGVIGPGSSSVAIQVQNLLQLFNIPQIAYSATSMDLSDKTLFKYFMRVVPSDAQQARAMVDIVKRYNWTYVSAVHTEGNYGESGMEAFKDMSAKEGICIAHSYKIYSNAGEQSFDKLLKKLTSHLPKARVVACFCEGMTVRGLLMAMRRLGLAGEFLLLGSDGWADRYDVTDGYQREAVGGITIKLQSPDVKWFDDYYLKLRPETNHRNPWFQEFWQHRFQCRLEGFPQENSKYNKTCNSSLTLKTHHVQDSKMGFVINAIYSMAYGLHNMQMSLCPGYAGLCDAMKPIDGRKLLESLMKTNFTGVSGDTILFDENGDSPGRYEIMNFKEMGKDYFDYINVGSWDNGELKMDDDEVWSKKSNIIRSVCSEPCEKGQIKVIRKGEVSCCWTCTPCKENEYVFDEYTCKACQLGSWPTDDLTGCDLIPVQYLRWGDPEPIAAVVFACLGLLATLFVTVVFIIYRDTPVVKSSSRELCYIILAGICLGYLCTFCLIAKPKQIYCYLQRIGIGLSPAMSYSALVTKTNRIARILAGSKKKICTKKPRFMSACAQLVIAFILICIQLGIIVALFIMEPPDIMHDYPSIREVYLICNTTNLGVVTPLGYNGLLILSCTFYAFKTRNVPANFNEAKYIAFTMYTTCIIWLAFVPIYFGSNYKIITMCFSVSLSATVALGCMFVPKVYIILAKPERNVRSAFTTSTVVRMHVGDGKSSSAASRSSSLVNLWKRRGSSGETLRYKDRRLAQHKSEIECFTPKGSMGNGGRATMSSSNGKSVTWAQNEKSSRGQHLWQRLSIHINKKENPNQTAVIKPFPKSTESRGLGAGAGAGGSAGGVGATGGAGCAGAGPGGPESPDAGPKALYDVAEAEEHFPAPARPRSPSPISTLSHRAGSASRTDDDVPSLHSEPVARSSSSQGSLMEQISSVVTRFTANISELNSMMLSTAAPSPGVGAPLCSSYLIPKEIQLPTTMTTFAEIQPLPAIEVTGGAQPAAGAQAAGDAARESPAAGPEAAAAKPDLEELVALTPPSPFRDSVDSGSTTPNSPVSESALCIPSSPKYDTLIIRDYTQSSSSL

[3] = molecular target: Metabotropic glutamate receptor 1 (Homo sapiens) (UniProt Q13255); assay: Activity at mGluR1 (unknown origin)
Sequence of Metabotropic glutamate receptor 1 (Homo sapiens) (Q13255 19-1194 limits assumed): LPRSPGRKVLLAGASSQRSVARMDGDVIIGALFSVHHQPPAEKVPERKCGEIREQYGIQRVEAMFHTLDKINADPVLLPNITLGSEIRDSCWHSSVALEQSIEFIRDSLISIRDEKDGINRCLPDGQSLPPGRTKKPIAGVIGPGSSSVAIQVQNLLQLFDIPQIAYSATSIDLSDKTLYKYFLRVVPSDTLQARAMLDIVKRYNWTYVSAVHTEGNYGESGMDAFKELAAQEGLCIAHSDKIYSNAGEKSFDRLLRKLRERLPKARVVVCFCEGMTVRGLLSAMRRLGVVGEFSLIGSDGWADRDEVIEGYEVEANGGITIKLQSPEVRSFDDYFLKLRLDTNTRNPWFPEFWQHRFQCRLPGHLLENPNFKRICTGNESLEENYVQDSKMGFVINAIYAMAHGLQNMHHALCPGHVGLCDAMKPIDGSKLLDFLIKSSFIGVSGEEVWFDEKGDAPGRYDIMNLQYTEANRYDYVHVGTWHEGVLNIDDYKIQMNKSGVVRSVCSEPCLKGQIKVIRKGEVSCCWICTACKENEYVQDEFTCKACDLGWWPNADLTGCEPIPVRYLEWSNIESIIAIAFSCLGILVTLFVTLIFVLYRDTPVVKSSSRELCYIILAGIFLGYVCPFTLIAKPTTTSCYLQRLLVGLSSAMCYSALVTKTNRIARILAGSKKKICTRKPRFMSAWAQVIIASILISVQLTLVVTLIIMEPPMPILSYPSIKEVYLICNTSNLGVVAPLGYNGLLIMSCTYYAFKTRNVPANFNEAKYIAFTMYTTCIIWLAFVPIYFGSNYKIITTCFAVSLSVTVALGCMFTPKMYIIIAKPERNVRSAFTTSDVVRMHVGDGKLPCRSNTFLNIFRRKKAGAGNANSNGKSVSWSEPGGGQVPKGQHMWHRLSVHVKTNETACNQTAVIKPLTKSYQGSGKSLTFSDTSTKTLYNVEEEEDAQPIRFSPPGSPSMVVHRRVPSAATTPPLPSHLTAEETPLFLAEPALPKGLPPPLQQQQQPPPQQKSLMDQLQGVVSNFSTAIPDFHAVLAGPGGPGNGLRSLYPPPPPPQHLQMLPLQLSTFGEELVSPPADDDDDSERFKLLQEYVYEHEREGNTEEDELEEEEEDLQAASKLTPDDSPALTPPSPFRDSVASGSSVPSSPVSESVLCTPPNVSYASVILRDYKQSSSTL

Rattus norvegicus = assay: Anxiolytic activity in ip dosed rat assessed as increase in water drinking time during punished period by Vogel punished drinking conflict test; assay type: functional; details: read-out: MED
Method in brief: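 Rats were water-deprived 48 h. On test day, compound was given i.p. in 5% Tween/distilled water at 1, 3 or 10 mg/kg, n=8 per dose. A 30-s unpunished drinking period followed. Comparison to vehicle was by ANOVA with Duncan post-hoc, giving MED.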

[4] = Aqueous solubility of the compound in water; assay type: physicochemical
[5] = Drug level in blood of rat at 10 mg/kg, ip at 40 mins post dose; assay type: ADME, organism-based; details: read-out: Drug uptake

inhibition [1] [%] | SMILES | other results
92 | CC1CCN(c2c(S(=O)(=O)c3ccc(Cl)cc3)cnc3ccc(Cl)cc23)CC1 | Ki [2]: 435 nM
91 | CC1CCN(c2c(S(=O)(=O)c3ccc(Cl)c(Cl)c3)cnc3ccc(F)cc23)CC1 | Ki [2]: 55.6 nM; minimal effective dose (Rattus norvegicus): 30 mg/kg; solubility [4]: < 3 µM; concentration at 40 min [5]: 46 ng/mL
94 | Cc1ccc2ncc(S(=O)(=O)c3cccc(F)c3)c(N3CCC(C)CC3)c2c1 | solubility [4]: < 3 µM
44 | Cc1ccc2ncc(S(=O)(=O)c3cccc(Cl)c3)c(N3CCOCC3)c2c1 | 
88 | Cc1ccc(S(=O)(=O)c2cnc3cc(F)ccc3c2N2CCC(C)CC2)cc1 | 
86 | CC1CCN(c2c(S(=O)(=O)c3ccc(Cl)c(Cl)c3)cnc3ccc(Cl)cc23)CC1 | Ki [2]: 103 nM; minimal effective dose (Rattus norvegicus): > 30 mg/kg; solubility [4]: < 3 µM; concentration at 40 min [5]: 55 ng/mL
69 | CC1CCN(c2c(S(=O)(=O)c3cc(Cl)cc(Cl)c3)cnc3ccc(F)cc23)CC1 | 
10 | Cc1ccc2ncc(S(=O)(=O)c3cccc(F)c3)c(N3CCOCC3)c2c1 | 
87 | CC1CCN(c2c(S(=O)(=O)c3ccccc3)cnc3cc(F)ccc23)CC1 | 
71 | O=S(=O)(c1cccc(F)c1)c1cnc2cc(Cl)ccc2c1N1CCC(CO)CC1 | 
94 | CC1CCN(c2c(S(=O)(=O)c3ccc(F)c(F)c3)cnc3cc(F)ccc23)CC1 | 
90 | Cc1ccc(S(=O)(=O)c2cnc3cc(F)ccc3c2N2CCC(C)CC2)cc1C | 
5.6 to 96 | CC1CCN(c2c(S(=O)(=O)c3cccc(F)c3)cnc3cc(Cl)ccc23)CC1 | 
31 | CC1CCN(c2c(S(=O)(=O)c3ccc(C#N)cc3)cnc3ccc(Cl)cc23)CC1 | 
73 | COc1ccc2ncc(S(=O)(=O)c3ccc(C)c(F)c3)c(N3CCC(C)CC3)c2c1 | 
93 | CC1CCN(c2c(S(=O)(=O)c3ccccc3)cnc3cc(Cl)ccc23)CC1 | 
82 | CC1CCN(c2c(S(=O)(=O)c3ccc(F)c(F)c3)cnc3ccc(F)cc23)CC1 | 
74.5 to 75 | CC1CCN(c2c(S(=O)(=O)c3ccc(F)cc3)cnc3cc(F)ccc23)CC1 | 

inhibition [1] [%] | SMILES | other results
59 | CC1CCN(c2c(S(=O)(=O)c3ccccc3)cnc3ccc(Cl)cc23)CC1 | 
82 | Cc1ccc2ncc(S(=O)(=O)c3ccc(Cl)c(Cl)c3)c(N3CCC(C)CC3)c2c1 | 
0 | COc1cccc(S(=O)(=O)c2cnc3ccc(OC)cc3c2N2CCC(C)CC2)c1 | 
68 | COc1ccc2ncc(S(=O)(=O)c3cccc(F)c3)c(N3CCC(C)CC3)c2c1 | 
90 | COc1ccc(S(=O)(=O)c2cnc3cc(F)ccc3c2N2CCC(C)CC2)cc1 | 
90 | Cc1ccc2ncc(S(=O)(=O)c3ccc(C)c(C)c3)c(N3CCC(C)CC3)c2c1 | 
62 | CC1CCN(c2c(S(=O)(=O)c3cccc(F)c3)cnc3c(F)cccc23)CC1 | 
79 | COc1ccc2ncc(S(=O)(=O)c3cc(C)cc(C)c3)c(N3CCC(C)CC3)c2c1 | 
95 | CC1CCN(c2c(S(=O)(=O)c3ccc(F)c(Cl)c3)cnc3c(F)cccc23)CC1 | 
83 | COc1ccc(S(=O)(=O)c2cnc3cc(F)ccc3c2N2CCC(C)CC2)cc1OC | 
89.2 | CC1CCN(c2c(S(=O)(=O)c3ccccc3)cnc3ccccc23)CC1 | Ki [2]: 108 nM
33 | Cc1ccc2ncc(S(=O)(=O)c3ccc(C)c(F)c3)c(N3CCOCC3)c2c1 | 
91 | Cc1ccc2ncc(S(=O)(=O)c3ccc(C)c(F)c3)c(N3CCC(C)CC3)c2c1 | 
94 | Cc1ccc(S(=O)(=O)c2cnc3cc(Cl)ccc3c2N2CCC(C)CC2)cc1 | 
95 | Cc1ccc(S(=O)(=O)c2cnc3ccc(Cl)cc3c2N2CCC(C)CC2)cc1 | 
61 | COc1ccc(S(=O)(=O)c2cnc3ccc(Cl)cc3c2N2CCC(C)CC2)cc1OC | 
93 | Cc1ccc(S(=O)(=O)c2cnc3c(F)cccc3c2N2CCC(C)CC2)cc1F | 
87 | CC1CCN(c2c(S(=O)(=O)c3cc(Cl)cc(Cl)c3)cnc3cc(F)ccc23)CC1 | 

Further lines, the compound ahead of its results:

SMILES | inhibition [1] [%] | other results
Cc1ccc(S(=O)(=O)c2cnc3ccccc3c2NCc2ccccc2)cc1 | 73.5 | Ki [2]: 198 nM
Cc1ccc(S(=O)(=O)c2cnc3ccccc3c2N2CCOCC2)cc1C |  | Activity [3]: inactive
N#Cc1cc(F)cc(S(=O)(=O)c2cnc3cc(Cl)ccc3c2N2CCC(CO)CC2)c1 |  | Ki [2]: 24.1 nM; minimal effective dose (Rattus norvegicus): > 10 mg/kg; solubility [4]: 15 to 45 µM (≈ 6.9 to 20.7 µg/mL); concentration at 40 min [5]: 608 ng/mL
O=S(=O)(c1ccccc1)c1cnc2ccccc2c1N1CCCCC1 | 71.4 | Ki [2]: 307 nM
O=S(=O)(c1cccc(Cl)c1)c1cnc2cc(Cl)ccc2c1N1CCC(CO)CC1 |  | Ki [2]: 30.9 nM; minimal effective dose (Rattus norvegicus): 10 mg/kg; solubility [4]: 15 to 45 µM (≈ 6.77 to 20.3 µg/mL); concentration at 40 min [5]: 193 ng/mL
CC1CCN(c2c(S(=O)(=O)c3cc(F)cc(F)c3)cnc3cc(Cl)ccc23)CC1 | 94 | Ki [2]: 68.2 nM
CCN(CC)c1c(S(=O)(=O)c2ccc(C)cc2)cnc2ccccc12 | 78.3 | Ki [2]: 201 nM
COc1cccc(S(=O)(=O)c2cnc3ccc(OC)cc3c2N2CCOCC2)c1 | 20 | 
O=S(=O)(c1cc(F)cc(F)c1)c1cnc2cc(Cl)ccc2c1N1CCOCC1 | 67 | 
COc1ccc2ncc(S(=O)(=O)c3ccc(Cl)cc3)c(N3CCOCC3)c2c1 | 93 | 
NS(=O)(=O)N1CCN(c2c(S(=O)(=O)c3cc(F)cc(F)c3)cnc3cc(F)ccc23)CC1 | 6.4 | 
Cc1cc(C)cc(S(=O)(=O)c2cnc3ccc(F)cc3c2N2CCOCC2)c1 | 43 | 
Cc1ccc(S(=O)(=O)c2cnc3ccc(Cl)cc3c2N2CCOCC2)cc1 | 84 | 
O=S(=O)(c1ccccc1)c1cnc2ccccc2c1N1CCCCCC1 | 79.9 | Ki [2]: 310 nM
O=S(=O)(c1ccccc1)c1cnc2ccc(Cl)cc2c1N1CCOCC1 | 18 | 
O=S(=O)(c1ccc(F)cc1)c1cnc2cc(F)ccc2c1N1CCOCC1 | 29 | 
O=S(=O)(c1ccc(Cl)cc1)c1cnc2ccc(Cl)cc2c1N1CCOCC1 | 15 | 
COc1ccc(S(=O)(=O)c2cnc3ccc(Cl)cc3c2N2CCOCC2)cc1Cl | 33 | 
COc1ccc(S(=O)(=O)c2cnc3c(F)cccc3c2N2CCC(C)CC2)cc1 | 67 | 
Cc1ccc(S(=O)(=O)c2cnc3ccc(Cl)cc3c2N2CCOCC2)cc1F | 23 | 
Cc1ccc2ncc(S(=O)(=O)c3ccc(F)c(Cl)c3)c(N3CCOCC3)c2c1 | 73 | 
N#Cc1cccc(S(=O)(=O)c2cnc3ccc(F)cc3c2N2CCOCC2)c1 | 25 | 
O=S(=O)(c1ccc(F)cc1)c1cnc2ccc(Cl)cc2c1N1CCOCC1 | 6 | 
O=S(=O)(c1ccc(F)cc1)c1cnc2cc(Cl)ccc2c1N1CCC(CO)CC1 | 75 | 

SMILES | inhibition [1] [%] | other results
Cc1ccc2ncc(S(=O)(=O)c3ccccc3)c(N3CCOCC3)c2c1 | 86 | 
COc1ccc(S(=O)(=O)c2cnc3cc(F)ccc3c2N2CCOCC2)cc1Cl | 53 | 
COc1ccc(S(=O)(=O)c2cnc3ccc(C)cc3c2N2CCOCC2)cc1Cl | 58 | 
O=S(=O)(c1cc(F)cc(F)c1)c1cnc2cc(F)ccc2c1N1CCSCC1 | 78.4 | 
Cc1ccc(S(=O)(=O)c2cnc3ccc(F)cc3c2N2CCOCC2)cc1Cl | 69 | 
Cc1ccc2ncc(S(=O)(=O)c3ccc(C)c(Cl)c3)c(N3CCOCC3)c2c1 | 75 | 
COc1cccc(S(=O)(=O)c2cnc3ccc(Cl)cc3c2N2CCOCC2)c1 | 28 | 
CC1CCN(c2c(S(=O)(=O)c3ccc(Cl)c(Cl)c3)cnc3c(F)cccc23)CC1 | 95 | 
N#Cc1cccc(S(=O)(=O)c2cnc3ccc(Cl)cc3c2N2CCOCC2)c1 | 20 | 
Cc1ccc(S(=O)(=O)c2cnc3cc(Cl)ccc3c2N2CCOCC2)cc1F | 38 | 
O=S(=O)(c1ccc(F)cc1)c1cnc2cc(F)ccc2c1N1CCSCC1 | 62.7 | 
COc1ccc(S(=O)(=O)c2cnc3ccc(F)cc3c2N2CCOCC2)cc1OC | -5 | 
COc1ccc(S(=O)(=O)c2cnc3cc(F)ccc3c2N2CCOCC2)cc1 | 23 | 
O=S(=O)(c1ccccc1)c1cnc2cc(F)ccc2c1N1CCOCC1 | 4 | 
N#Cc1ccc(S(=O)(=O)c2cnc3ccc(F)cc3c2N2CCOCC2)cc1 | -3 | 
CC1CCN(c2c(S(=O)(=O)c3ccc(Cl)cc3)cnc3c(F)cccc23)CC1 | 85 | 
O=S(=O)(c1cccc(F)c1)c1cnc2c(F)cccc2c1N1CCOCC1 | 23 | 
COc1ccc2ncc(S(=O)(=O)c3cccc(C#N)c3)c(N3CCOCC3)c2c1 | 20 | 
Cc1ccc(S(=O)(=O)c2cnc3ccc(F)cc3c2N2CCOCC2)cc1F | 28 | 
O=S(=O)(c1ccc(Cl)c(Cl)c1)c1cnc2c(F)cccc2c1N1CCOCC1 | 86 | 
Cc1cc(C)cc(S(=O)(=O)c2cnc3ccc(C)cc3c2N2CCOCC2)c1 | 47 | 
CCN1CCN(c2c(S(=O)(=O)c3ccccc3)cnc3ccccc23)CC1 | 1.7 | 
O=S(=O)(c1cc(Cl)cc(Cl)c1)c1cnc2ccc(Cl)cc2c1N1CCOCC1 | 14 | 
O=S(=O)(c1ccc(F)c(F)c1)c1cnc2ccc(Cl)cc2c1N1CCOCC1 | 2 | 
